In EPA's CvTdb concentration-time database:

What was measured:
Rat [1] = assay: concentration in heart after dosing; conditions: 1 h; dosed: Bis 2-Chloroethoxy Methane; 20 mg/kg; iv; Male; F344
Rat [2] = assay: concentration in heart after dosing; conditions: 4 h; dosed: Bis 2-Chloroethoxy Methane; 20 mg/kg; iv; Male; F344
Rat [3] = assay: concentration in heart after dosing; conditions: 5 h; dosed: Bis 2-Chloroethoxy Methane; 20 mg/kg; iv; Female; F344
Rat [4] = assay: concentration in liver after dosing; conditions: 10 min; dosed: Bis 2-Chloroethoxy Methane; 20 mg/kg; iv; Male; F344
Rat [5] = assay: concentration in heart after dosing; conditions: 3 h; dosed: Bis 2-Chloroethoxy Methane; 20 mg/kg; iv; Female; F344
Rat [6] = assay: concentration in thymus after dosing; conditions: 7 h; dosed: Bis 2-Chloroethoxy Methane; 20 mg/kg; iv; Male; F344
Rat [7] = assay: concentration in plasma after dosing; conditions: dosed: Fluorotelomer alcohol 8+2, 24 mg/kg, oral, Male, Harlan Sprague Dawley
Rat [8] = assay: concentration in kidney after dosing; conditions: 1 h; dosed: Fluorotelomer alcohol 8+2; 24 mg/kg; oral; Male; Harlan Sprague Dawley
Rat [9] = assay: concentration in liver after dosing; conditions: 3 h; dosed: Fluorotelomer alcohol 8+2; 80 mg/kg; oral; Female; Harlan Sprague Dawley
Rat [10] = assay: concentration in kidney after dosing; conditions: 6 h; dosed: Fluorotelomer alcohol 8+2; 80 mg/kg; oral; Female; Harlan Sprague Dawley
Rat [11] = assay: concentration in plasma after dosing; conditions: 4 h; dosed: Di-n-butyl phthalate; 100 mg/kg; oral; Male; Sprague-Dawley
Rat [12] = assay: concentration in plasma after dosing; conditions: 6 h; dosed: Di-n-butyl phthalate; 100 mg/kg; oral; Male; Sprague-Dawley
Rat [13] = assay: concentration in plasma after dosing; conditions: 40 min; dosed: Di-n-butyl phthalate; 50 mg/kg; oral; Male; Sprague-Dawley
Rat [14] = assay: concentration in plasma after dosing; conditions: 0.25 h; dosed: Di-n-butyl phthalate; 100 mg/kg; oral; Male; Sprague-Dawley
Rat [15] = assay: concentration in plasma after dosing; conditions: dosed: Perfluorodecanoic acid, 2 mg/kg, oral, Male, Harlan Sprague Dawley
Rat [16] = assay: concentration in kidney after dosing; conditions: 1 h; dosed: Perfluorodecanoic acid; 10 mg/kg; oral; Female; Harlan Sprague Dawley
Rat [17] = assay: concentration in kidney after dosing; conditions: 24 h; dosed: Perfluorodecanoic acid; 10 mg/kg; oral; Male; Harlan Sprague Dawley
Rat [18] = assay: concentration in kidney after dosing; conditions: 3360 h; dosed: Perfluorodecanoic acid; 10 mg/kg; oral; Male; Harlan Sprague Dawley
Rat [19] = assay: concentration in heart after dosing; conditions: 10 min; dosed: Thiodiglycolic Acid; 20 mg/kg; iv; Male; F344
Rat [20] = assay: concentration in thymus after dosing; conditions: 40 min; dosed: Thiodiglycolic Acid; 20 mg/kg; iv; Female; Harlan Sprague Dawley
Rat [21] = assay: concentration in thymus after dosing; conditions: 6.667 h; dosed: Thiodiglycolic Acid; 20 mg/kg; iv; Female; Harlan Sprague Dawley
Rat [22] = assay: concentration in liver after dosing; conditions: 10 min; dosed: Thiodiglycolic Acid; 20 mg/kg; iv; Female; Harlan Sprague Dawley
Rat [23] = assay: concentration in heart after dosing; conditions: 20 min; dosed: Thiodiglycolic Acid; 20 mg/kg; iv; Female; Harlan Sprague Dawley
Rat [24] = assay: concentration in heart after dosing; conditions: 2 h; dosed: Thiodiglycolic Acid; 20 mg/kg; iv; Female; Harlan Sprague Dawley
Rat [25] = assay: concentration in plasma after dosing; conditions: 2 h; dosed: Thiodiglycolic Acid; 20 mg/kg; iv; Female; Harlan Sprague Dawley
Rat [26] = assay: concentration in liver after dosing; conditions: 40 min; dosed: Thiodiglycolic Acid; 20 mg/kg; iv; Female; Harlan Sprague Dawley
Rat [27] = assay: concentration in plasma after dosing; conditions: 20 min; dosed: Thiodiglycolic Acid; 20 mg/kg; iv; Female; F344
Rat [28] = assay: concentration in heart after dosing; conditions: 4 h; dosed: Thiodiglycolic Acid; 20 mg/kg; iv; Female; Harlan Sprague Dawley
Rat [29] = assay: concentration in thymus after dosing; conditions: 3 h; dosed: Thiodiglycolic Acid; 20 mg/kg; iv; Female; Harlan Sprague Dawley
Rat [30] = assay: concentration in plasma after dosing; conditions: dosed: dichloroacetic acid, 40 mg/kg, oral, Female, Harlan Sprague Dawley
Rat [31] = assay: concentration in plasma after dosing; conditions: dosed: dichloroacetic acid, 100 mg/kg, oral, Male, F344
human = assay: concentration in urine after dosing; conditions: dosed: trichloroethylene, inhalation, duration: 2 hr - 20 min
Outline: (§1)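 Sampling and analytical methods are those of each source and frequently went unreported. The concentration-versus-time and amount-versus-time points were compiled from published in vivo toxicokinetic studies and two structured collections. Most were digitised from plot screenshots with WebPlotDigitizer, with others copied from tables, in the reported units.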

dog = assay: concentration in urine after dosing; conditions: dosed: trichloroethylene, 100 ppm, inhalation, duration: 6 hr, male, beagle
Outline: as §1

ClCCOCOCCCl [Bis 2-Chloroethoxy Methane]
Conditions	concentration in heart [ng/g]	concentration in liver [ng/g]	concentration in thymus [ng/g]
Rat [1]	1380	–	–
Rat [2]	83.9	–	–
Rat [3]	33	–	–
Rat [4]	–	5360	–
Rat [5]	124	–	–
Rat [6]	–	–	15.2

OCCC(F)(F)C(F)(F)C(F)(F)C(F)(F)C(F)(F)C(F)(F)C(F)(F)C(F)(F)F [Fluorotelomer alcohol 8+2]
Rat [7]
Conditions	concentration in plasma [ng/mL]
5 min	6.79
9 h	23.5

Conditions	concentration in kidney [ng/g]	concentration in liver [ng/g]
Rat [8]	1520	–
Rat [9]	–	8140
Rat [10]	834	–

CCCCOC(=O)c1ccccc1C(=O)O [Mono-n-butyl phthalate]
Conditions	concentration in plasma [ng/mL]
Rat [11]	10200
Rat [12]	4950
Rat [13]	14200
Rat [14]	13200

O=C(O)C(F)(F)C(F)(F)C(F)(F)C(F)(F)C(F)(F)C(F)(F)C(F)(F)C(F)(F)C(F)(F)F [Perfluorodecanoic acid]
Rat [15]
Conditions	concentration in plasma [ng/mL]
0.5 h	2500
24 h	7510
1848 h	1090

Conditions	concentration in kidney [ng/g]
Rat [16]	22800
Rat [17]	29300
Rat [18]	1240

O=C(O)CSCC(=O)O [Thiodiglycolic Acid]
Conditions	concentration in heart [ng/g]	concentration in liver [ng/g]	concentration in plasma [ng/mL]	concentration in thymus [ng/g]
Rat [19]	8210	–	–	–
Rat [20]	–	–	–	3380
Rat [21]	–	–	–	335
Rat [22]	–	70700	–	–
Rat [23]	6060	–	–	–
Rat [24]	1640	–	–	–
Rat [25]	–	–	1400	–
Rat [26]	–	10000	–	–
Rat [27]	–	–	7410	–
Rat [28]	620	–	–	–
Rat [29]	–	–	–	986

O=C(O)C(Cl)Cl [dichloroacetic acid]
concentration in plasma [ng/mL]
Conditions	0.25 h	1 h	2 min	6 h
Rat [30]	–	7020	704	–
Rat [31]	15500	–	–	29500

O=C(O)C(Cl)(Cl)Cl [trichloroacetic acid]
concentration in urine [mg/kg], human
Conditions	2.667 h	6.667 h	10.67 h	19.67 h
1348 mg	6.6	14.2	15.6	21.1
1681 mg	4.3	10.6	22.2	24.9
3907 mg	3	14.2	22.9	26.7

dog
Conditions	concentration in urine [ng/mL]
24 h	32600
48 h	92800
72 h	204000
96 h	386000
120 h	228000
